# AI-2 QS mod = Vibrio harveyi AI-2 quorum sensing modulators, primary screen, JMH597 strain, luminescence/OD600 ratio. 300,000 compounds, 0.4% hits. Vibrio harveyi JMH597 AI-2 luminescence/OD600 ratio, 9 h; active compounds read low; strain lacks LuxN and CqsS sensors; 0 = neutral-control median. activity change, % at 7.5 µM; in the data active means activity change below about -75%, passing the limit was not always enough;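 further: luminescence divided by OD600 gain over 9 h not by final OD600 alone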
# hERG rescue = hERG rescue from dofetilide block, primary screen, cell-based, CHO-hERG, FluxOR thallium flux, dofetilide IC70 | dofetilide IC70 present | activation (rescue from dofetilide block), less the hit threshold, % at 10 µM | 310,000 compounds, 0.51% hits | AID 1511, 2009;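 active means activation above the mean of controls blocked by dofetilide plus 5 SD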;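 further: thallium influx through hERG after potassium depolarization seen as dye fluorescence rise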
# Mot1-301 SUMO = yeast Mot1-301 growth rescue at high temperature, primary screen, SUMOylation pathway inhibitor project, S. cerevisiae, ATP luminescence, 38.5C; S. cerevisiae Mot1-301 growth rescue; percent above DMSO median, 100 means doubled; growth rescue, % at 18.8 µM; 320,000 compounds, 1% hits; AID 2716, 2010;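 active means every valid replicate shows activation above 250% relative to neutral control wells; inactive means the rest, any valid replicate at or below 250%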
# KCC2 mod = KCC2 cotransporter modulators, thallium flux, primary screen, cell-based, HEK293 KCC2, FluoZin-2 fluorescence, MLSMR | KCC2 cells, thallium flux FluoZin-2 fluorescence | B-score of Tl+ flux slope (higher = more flux/activation; lower = inhibition) at 10 µM | 190,000 compounds, 2.2% hits | Solute carrier family 12 member 5 (Homo sapiens), Q9H2X9 | AID 1456, 2008;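 active means thallium flux slope and its plate-corrected score both differing from the plate sample mean at a set confidence after two filtering rounds, in either direction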;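 further: slope of fluorescence scaled to starting intensity during 10 to 20 s after thallium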
# KCNQ1 inh = inhibitors of human KCNQ1 channel, primary screen, cell-based, thallium flux, high-throughput; Potassium voltage-gated channel subfamily KQT member 1 (Homo sapiens), P51787; CHO-K1 KCNQ1, FluxOR thallium flux fluorescence; active compounds read high; B-score at 10 µM; 310,000 compounds, 1.3% hits; AID 2642, 2010;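 active means compounds whose thallium flux B-score, printed positive for inhibition, exceeds three library SD while starting fluorescence stays within three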;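 further: channel opened by potassium depolarization with thallium stimulus after 20 min compound exposure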
# Target sequence (P51787 whole entry, looked up): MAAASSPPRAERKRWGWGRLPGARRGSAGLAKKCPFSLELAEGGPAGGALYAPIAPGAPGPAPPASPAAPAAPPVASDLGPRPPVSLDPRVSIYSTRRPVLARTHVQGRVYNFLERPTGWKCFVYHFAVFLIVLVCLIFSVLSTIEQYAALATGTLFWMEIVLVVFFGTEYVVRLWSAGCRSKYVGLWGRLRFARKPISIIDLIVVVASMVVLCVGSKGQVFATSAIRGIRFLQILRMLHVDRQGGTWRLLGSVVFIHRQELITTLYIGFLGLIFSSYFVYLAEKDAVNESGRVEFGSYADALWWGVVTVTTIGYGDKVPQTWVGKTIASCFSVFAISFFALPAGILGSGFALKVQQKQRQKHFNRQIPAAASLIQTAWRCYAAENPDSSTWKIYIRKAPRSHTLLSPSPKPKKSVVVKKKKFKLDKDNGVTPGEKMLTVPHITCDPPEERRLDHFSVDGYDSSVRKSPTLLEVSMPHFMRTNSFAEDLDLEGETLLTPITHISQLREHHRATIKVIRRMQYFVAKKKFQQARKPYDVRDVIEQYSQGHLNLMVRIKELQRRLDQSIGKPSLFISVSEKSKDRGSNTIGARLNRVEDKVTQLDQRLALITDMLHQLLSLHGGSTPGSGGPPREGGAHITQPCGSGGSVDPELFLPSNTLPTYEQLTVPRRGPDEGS
# KCNQ1 pot = potentiators or activators of KCNQ1 channel, primary screen, cell-based, thallium flux, high-throughput; Potassium voltage-gated channel subfamily KQT member 1 (Homo sapiens), P51787; CHO-K1 KCNQ1, thallium flux FluxOR fluorescence; active compounds read high; B-score at 10 µM; 310,000 compounds, 0.35% hits;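 active means fluorescence ratio B-score, a plate-corrected score, at least three library SD, with initial intensity B-score within 5 SD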
#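 assay system = CHO-K1 cells stably expressing KCNQ1 | medium = assay buffer, equal DMSO in all wells | timing = 37 °C overnight plating, 90-min dark dye load, 20-min compound pretreatment | measured by = kinetic FluxOR thallium fluorescence, 10-s 1-Hz baseline, 110-s post-stimulus read | measure = fluorescence change relative to baseline, converted to B score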
# Hits are given with their value; n = inactive; x = no result given. An excerpt weighted towards active compounds, which were near 4.2% of everything screened.
SMILES,AI-2 QS mod,hERG rescue,Mot1-301 SUMO,KCC2 mod,KCNQ1 inh,KCNQ1 pot
S=C(Nc1cccc(Cl)c1)Nc1ccccc1Oc1ccccc1,n,n,n,5.4,8,n
Nc1sc(-c2ccccc2)n[n+]1Cc1cccc2cccnc12,-88,n,n,n,n,n
O=C(NNC(=S)Nc1ccc(F)cc1)c1cccc([N+](=O)[O-])c1,n,n,n,n,n,n
O=C(NC(NC(=S)Nc1ccc(Cl)cc1Cl)C(Cl)(Cl)Cl)c1cccc([N+](=O)[O-])c1 (configuration not stated),n,n,n,x,n,n
CC(/C=C1\SC(=S)N(NC(=O)c2ccccc2C)C1=O)=C\c1ccccc1,n,n,n,n,n,n
O=C(NN=C1CCCC1)c1ccccc1OCc1ccc(Cl)cc1,n,n,n,n,n,n
COc1ccc2oc(=O)c(-c3csc(Nc4cccc(O)c4)n3)cc2c1,n,n,n,n,11,n
Cc1cccc(NC(=O)C(C)Oc2ccc(C)nc2[N+](=O)[O-])c1 (configuration not stated),x,x,n,x,x,x
O=c1[nH]cnc2scc(-c3ccccc3)c12,n,n,n,n,n,n
CC1CC(OC(=O)CN2CCCCC2)CC(C)(C)C1 (configuration not stated),n,n,n,n,n,n
O=C(O)c1ccccc1Nc1ccc([N+](=O)[O-])cc1C(=O)O,n,n,n,n,n,n
O=C1CCCC(=NCc2ccco2)C1,n,n,n,x,n,n
CS(=O)(=O)N1CCC(Oc2ccccc2C(=O)NC(C2CC2)C2CC2)CC1,n,n,834.0,n,n,n
O=C(O)c1cc([N+](=O)[O-])ccc1NCCCc1ccccc1,n,n,n,x,6,n
Cc1ccc(C(=O)OCn2ncc(Cl)c(Cl)c2=O)cc1,n,n,n,x,n,10
O=[N+]([O-])c1ccc(O)c(-c2cc(C(F)(F)F)nc(-c3ccccc3)n2)c1,n,n,n,x,7,n
CCCCc1ccc(NC(=O)CC(C)(C)C)cc1,-75.8,n,n,n,n,n
COc1ccc(NC(=O)CN(C)C(=O)c2cc(-c3ccc(Cl)cc3)nc3ccccc23)cc1,n,n,n,x,7,n
CC(OC(=O)c1ccc(Br)o1)C(=O)NCC1CCCCC1 (configuration not stated),x,x,n,x,x,x
COc1ccccc1OC(=O)Nc1ccc(Cl)cc1,n,n,n,x,6,n
CCOC(=O)Cc1csc(/N=C/c2c(O)n(-c3ccccc3C(F)(F)F)c(=O)c3ccccc23)n1,n,n,n,n,n,n
Cc1nc(C2CCC3C4CCC5=CC(=O)CC[C@]5(C)C4CC[C@]23C)cs1 (some centres not stated),n,n,n,x,7,n
O=C(O)CN1C(=O)C(=O)N(Cc2ccc(C(F)(F)F)cc2)C1=O,n,5.4,n,x,n,n
COC(=O)c1ccc(OCCOc2ccccc2)cc1,-75.7,n,n,x,n,n
O=C(NC(=S)Nc1ccccc1Br)C1CC1,-77,n,n,x,n,n
SMILES,AI-2 QS mod,hERG rescue,Mot1-301 SUMO,KCC2 mod,KCNQ1 inh,KCNQ1 pot
CCn1c(=O)cc(OCC(=O)N2CCN(C(=O)c3ccco3)CC2)c2ccccc21,n,n,707,n,n,n
COc1ccc(NC(=O)CSc2nnc(Cn3cnc([N+](=O)[O-])n3)n2C)cc1,n,n,343.9,n,n,n
Cc1ccccc1C(=O)NNC(=O)Nc1ccccc1,n,n,n,n,n,n
Cc1ccc(C)c(SCC(=O)OCC(=O)NCCNC(=O)COC(=O)CSc2cc(C)ccc2C)c1,n,n,n,x,n,n
Cc1ccc(C(NC(=O)c2ccccc2)C(Cl)Cl)cc1 (configuration not stated),n,n,n,n,n,n
O=C(c1ccco1)N1CCN(C(=O)c2ccc(-c3cccc(C(F)(F)F)c3)o2)CC1,n,n,n,x,n,n
O=C(NCCc1c[nH]c2ccccc12)c1cc2sccc2n1Cc1ccccc1,n,n,n,n,n,n
Cc1ccc2[nH]cc(CCNC(=O)c3ccc4c(c3)OCO4)c2c1,-80,n,n,x,n,n
O=c1c2cc(Cl)ccc2[nH]c(=S)n1Cc1ccco1,n,n,n,20,n,n
Cc1ccc2c(c1)c(-c1ccccc1)nc1nnnn12,n,6.0,n,n,n,n
O=C(O)C[C@H]1c2ccccc2S(=O)(=O)N1C1CCCC1,n,n,n,x,n,n
CCOC(=O)c1cc(CC)sc1NC(=O)c1ccc([N+](=O)[O-])c(N2CCOCC2)c1,n,n,371,n,n,n
O=[N+]([O-])c1ccc2nc(NS(=O)(=O)c3ccccc3[N+](=O)[O-])sc2c1,n,n,n,x,n,n
Cc1cccc(NC(=S)NC(=O)c2ccco2)c1C,n,22,n,x,n,33
CCCOc1ccc(NC(=O)CC2Nc3ccccc3NC2=O)cc1 (configuration not stated),n,n,571.4,n,n,n
O=C(OCC(=O)N1CCCC1=O)c1nc(Cl)c(Cl)c(Cl)c1Cl,n,n,n,x,n,n
Cc1cccc(C)c1NC1=NC(=S)N(c2ccc(C(=O)O)cc2)C12CCCCC2,n,n,n,n,n,n
COc1ccc(NC(=O)CN(C)C(=O)c2c(-c3c(F)cccc3Cl)noc2C)cc1,n,n,687.7,x,n,n
O=C(COc1ccccc1)Nc1nnc(-c2ccc(Cl)cc2)o1,-90,n,n,x,n,n
Cc1nn(-c2ccccc2)c(N)c1Sc1ccccc1[N+](=O)[O-],n,n,n,n,n,n
COCCNC(=O)c1onc(CSc2cc(C)ccc2C)c1C(=O)O,n,n,n,n,n,n
Cc1ccc(C(=O)NCC2CCCO2)cc1[N+](=O)[O-] (configuration not stated),n,4.7,n,n,n,n
CCCC/C(=N\NC(=O)c1ccc(Br)o1)c1ccccc1,n,n,n,n,n,n
Cc1ccc(C(=O)OCC(=O)NC2CC2)cc1S(=O)(=O)N1CCOCC1,x,x,n,x,x,x
Cc1cc(C(=O)Nc2ccccc2N2CCOCC2)ccc1[N+](=O)[O-],n,n,n,n,n,n
COc1cc(OC)c(OC)cc1CNC(=O)c1cc(=O)c2ccccc2o1,n,n,n,x,n,9

# Assay outcomes deposited in PubChem by several laboratories.
